Measured values taken from ChEMBL document CHEMBL5107950, “Structure-based design of haloperidol analogues as inhibitors of acetyltransferase Eis from Mycobacterium tuberculosis to overcome kanamycin resistance” (RSC Med Chem, 2021).
pIC50: −log10 of the molar value. Converted amounts (≈) assume the structure as drawn. The source made the active and inactive calls. The rule behind the calls is not given here.

What was measured:
[1] = Metabolic stability in human liver microsomes at 2 to 4 uM incubated for 30 mins by LC-MS/MS analysis; assay type: ADME, Microsome; settings: dose 2-4 µM, read-out: Stability
[2] = system: Mycolicibacterium smegmatis; experiment: Antibacterial activity against Mycobacterium smegmatis mc2 155 assessed as inhibition of bacterial growth incubated upto 3 weeks hrs by resazurin dye based double-dilution method; assay type: functional; settings: mc2 155, 504 h
Outline: (§1)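 Double-dilution broth MIC. Media: M. smegmatis, Mueller-Hinton; M. abscessus, 7H9 + 0.05% Tween80 + 0.4% glycerol; mc²6230, 7H9 + 0.05% tyloxapol, 0.5% glycerol, 10% OADC, 0.2% casamino acids, 24 µg/mL pantothenate; other mycobacteria, 7H9 + 0.05% Tween80, 0.4% glycerol, 10% ADC. Inoculum from agar set to 0.5 McFarland, then diluted 1:100.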

HEK293 = experiment: Cytotoxicity against human HEK293 cells assessed as reduction in cell viability at 25 uM incubated for 24 hrs by resazurin assay; assay type: toxicity, cell-based; settings: hek293, 24 h
Outline: (§2)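 Resazurin viability assay in DMEM + 10% FBS, 1% penicillin/streptomycin, 37 °C, 5% CO₂. Seeding: HEK-293 and J774A.1 at 1×10^4 cells/mL, A549 at 5×10^3 cells/mL. After 24 h, compounds added (0.78-200 μM, 0.5% DMSO final). Resazurin added 24 h later, read after 6 h. 1% Triton X as positive control. Quadruplicate.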

[3] = Metabolic stability in mouse liver microsomes at 2 to 4 uM incubated for 30 mins by LC-MS/MS analysis; assay type: ADME, Microsome; settings: dose 2-4 µM, read-out: Stability
[4] = system: Mycobacterium tuberculosis; experiment: Antibacterial activity against Mycobacterium tuberculosis H37Ra ATCC NRS22 assessed as inhibition of bacterial growth incubated upto 3 weeks hrs by resazurin dye based double-dilution method; assay type: functional; settings: H37Ra ATCC NRS22, 504 h; outline: as §1
[5] = system: Mycobacterium tuberculosis; experiment: Antibacterial activity against Mycobacterium tuberculosis K204 assessed as inhibition of bacterial growth at 100 uM incubated for 24 hrs by Alamar blue assay; assay type: functional, organism-based
[6] = system: Mycobacteroides abscessus; experiment: Antibacterial activity against Mycobacterium abscessus ATCC 19977 assessed as inhibition of bacterial growth incubated upto 3 weeks hrs by resazurin dye based double-dilution method; assay type: functional; settings: ATCC 19977, 504 h; outline: as §1
[7] = system: Mycolicibacterium smegmatis; experiment: Synergistic antibacterial activity against Mycobacterium smegmatis mc2 155 assessed as fold reduction in MIC value at 8 ug/ml in presence of spectinomycin by checkerboard assay; assay type: functional; settings: dose 8 µg/ml
A549 = experiment: Cytotoxicity against human A549 cells assessed as reduction in cell viability at 25 uM incubated for 24 hrs by resazurin assay; assay type: toxicity, cell-based; settings: a549, 24 h; outline: as §2
N-acetyltransferase Eis = target: T1, N-acetyltransferase Eis (Mycobacterium tuberculosis (strain ATCC 25618 / H37Rv), UniProt P9WFK7); experiment: Inhibition of Mycobacterium tuberculosis Eis assessed as Eis-mediated kanamycin acetylation preincubated for 10 mins followed by substrate addition and measured for 2 to 5 mins using acetyl-CoA as substrate in presence of kanamycin by UV-Vis spectroscopy analysis
T1 sequence (P9WFK7 whole entry): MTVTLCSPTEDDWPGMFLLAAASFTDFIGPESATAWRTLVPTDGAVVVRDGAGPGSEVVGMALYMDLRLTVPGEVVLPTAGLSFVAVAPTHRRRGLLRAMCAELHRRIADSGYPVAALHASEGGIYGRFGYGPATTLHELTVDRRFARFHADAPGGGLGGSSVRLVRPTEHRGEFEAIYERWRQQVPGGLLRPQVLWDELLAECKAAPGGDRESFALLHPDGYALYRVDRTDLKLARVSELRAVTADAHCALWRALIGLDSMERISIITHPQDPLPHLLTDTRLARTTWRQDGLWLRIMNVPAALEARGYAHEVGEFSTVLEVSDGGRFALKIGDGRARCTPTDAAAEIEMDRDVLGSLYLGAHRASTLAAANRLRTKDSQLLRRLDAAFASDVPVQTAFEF
Outline: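 Recombinant Eis (1 µM) mixed with KAN (400 µM) in 50 mM Tris-HCl pH 8.0 and preincubated 10 min with 5-fold serially diluted inhibitor (10% DMSO in buffer). Reaction started with AcCoA and DTNB (2 mM each, as added). Absorbance read every 30 s for 20 min. Initial rates (first 2-5 min) fitted to Hill plot for IC50. At least triplicate.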

Escherichia coli = experiment: Antibacterial activity against Escherichia coli MC1061 assessed as inhibition of bacterial growth incubated upto 3 weeks hrs by resazurin dye based double-dilution method; assay type: functional, organism-based
[8] = system: Mycobacterium intracellulare; experiment: Antibacterial activity against Mycobacterium intracellulare ATCC 13950 assessed as inhibition of bacterial growth incubated upto 3 weeks hrs by resazurin dye based double-dilution method; assay type: functional; settings: ATCC 13950, 504 h; outline: as §1
J774.A1 = experiment: Cytotoxicity against mouse J774.A1 cells assessed as reduction in cell viability at 25 uM incubated for 24 hrs by resazurin assay; assay type: toxicity, cell-based; settings: j774.a1, 24 h; outline: as §2
Mycobacterium avium [9] = experiment: Antibacterial activity against Mycobacterium avium ATCC 25921 assessed as inhibition of bacterial growth incubated upto 3 weeks hrs by resazurin dye based double-dilution method; assay type: functional; settings: ATCC 25921, 504 h; outline: as §1
[10] = system: Mycobacterium tuberculosis; experiment: Antibacterial activity against Mycobacterium tuberculosis H37Rv assessed as inhibition of bacterial growth at 100 uM incubated for 24 hrs by Alamar blue assay; assay type: functional, organism-based
[11] = system: Mycolicibacterium smegmatis; experiment: Synergistic antibacterial activity against Mycobacterium smegmatis mc2 155 assessed as fold reduction in MIC value at 8 ug/ml in presence of clarithromycin by checkerboard assay; assay type: functional; settings: dose 8 µg/ml
[12] = system: Mycobacterium tuberculosis; experiment: Potentiation of kanamycin-induced antibacterial activity against Mycobacterium tuberculosis H37Rv assessed as kanamycin MIC incubated for 1 day followed by kanamycin addition for 6 days and by Alamar blue assay; assay type: functional; settings: 168 h, time 7 day
Outline: (§3)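 Mtb in 7H9 + 10% ADC, 0.05% Tween 80, 0.4% glycerol at 37 °C. Inoculum adjusted to OD600 0.2, diluted 1:25. Cells preincubated 24 h at 37 °C with compound (100 µL of 200 µM solution). KAN then added: H37Rv at 2.5 and 1.25 µg/mL; K204 at 10, 5, 2.5, 1.25 µg/mL. Incubated 6 days, AlamarBlue added, colour read at 24 and 48 h. MIC = lowest KAN with no colour change. At least twice in duplicate.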

[13] = system: Mycobacterium tuberculosis; experiment: Potentiation of kanamycin-induced antibacterial activity against Mycobacterium tuberculosis K204 assessed as kanamycin MIC incubated for 1 day followed by kanamycin addition for 6 days and by Alamar blue assay; assay type: functional; settings: K204, 168 h, time 7 day; outline: as §3
[14] = system: Mycobacterium intracellulare; experiment: Antibacterial activity against Mycobacterium intracellulare ATCC 13950 in presence of spectinomycin by checkerboard assay; assay type: functional, organism-based
Outline: (§4)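 Checkerboard in 96-well plates. Antibiotic two-fold serially diluted along columns, haloperidol derivative two-fold along rows. Bacteria prepared as for the MIC determination. MICs alone and in combination used to calculate FICI. At least duplicate independent trials.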

[15] = system: Mycolicibacterium smegmatis; experiment: Synergistic antibacterial activity against Mycobacterium smegmatis mc2 155 assessed as fold reduction in MIC value at 8 ug/ml in presence of clofazimine by checkerboard assay; assay type: functional, organism-based; settings: dose 8.0 µg/ml
Mycobacterium avium [16] = experiment: Antibacterial activity against Mycobacterium avium ATCC 25921 in presence of spectinomycin by checkerboard assay; assay type: functional, organism-based; outline: as §4
[17] = system: Mycobacteroides abscessus; experiment: Synergistic antibacterial activity against Mycobacterium abscessus ATCC 19977 in presence of clofazimine by checkerboard assay; assay type: functional, organism-based; outline: as §4
[18] = system: Mycobacteroides abscessus; experiment: Synergistic antibacterial activity against Mycobacterium abscessus ATCC 19977 assessed as reduction in bacterial growth presence of spectinomycin by checkerboard assay; assay type: functional, organism-based; outline: as §4
[19] = system: Mycobacterium intracellulare; experiment: Antibacterial activity against Mycobacterium intracellulare ATCC 13950 in presence of clarithromycin by checkerboard assay; assay type: functional, organism-based; outline: as §4
Mycobacterium avium [20] = experiment: Antibacterial activity against Mycobacterium avium ATCC 25921 in presence of clofazimine by checkerboard assay; assay type: functional, organism-based; outline: as §4
Mycobacterium avium [21] = experiment: Antibacterial activity against Mycobacterium avium ATCC 25921 in presence of clarithromycin by checkerboard assay; assay type: functional, organism-based; outline: as §4
[22] = system: Mycobacterium intracellulare; experiment: Antibacterial activity against Mycobacterium intracellulare ATCC 13950 in presence of clofazimine by checkerboard assay; assay type: functional, organism-based; outline: as §4
[23] = system: Mycobacterium tuberculosis; experiment: Synergistic antibacterial activity against Mycobacterium tuberculosis H37Ra ATCC NRS22 in presence of spectinomycin by checkerboard assay; assay type: functional, organism-based; outline: as §4
[24] = system: Mycobacteroides abscessus; experiment: Synergistic antibacterial activity against Mycobacterium abscessus ATCC 19977 in presence of clarithromycin by checkerboard assay; assay type: functional, organism-based; outline: as §4

| Compound | remaining at 0.5 h [1] | MIC [2] | remaining at 0.5 h [3] | MIC [4] | MIC [6] | fold change (FC) [7] | pIC50 (N-acetyltransferase Eis) | MIC [8] | MIC (Mycobacterium avium [9]) | fold change (FC) [11] | MIC [12] | MIC [13] | further results |
| --- | --- | --- | --- | --- | --- | --- | --- | --- | --- | --- | --- | --- | --- |
| CC(C)(C)c1ccc(C(=O)CCCN2CCC(O)(c3ccc(Cl)cc3)CC2)cc1 | 60% | 15.6 µM (≈ 6.46 µg/mL) | 68% | 3.9 µM (≈ 1.61 µg/mL) | > 62.5 µM | 16 | < 3.70 | 7.8 µM (≈ 3.23 µg/mL) | 7.8 µM (≈ 3.23 µg/mL) | 4 |  |  | Activity (HEK293): Toxic; inhibition [5]: Active; Activity (A549): Toxic; inhibition (Escherichia coli): Active; Activity (J774.A1): Toxic; inhibition [10]: Active |
| COc1ccc(C(=O)CCCN2CCC(O)(c3ccc(F)cc3)CC2)cc1 |  | > 62.5 µM |  | > 62.5 µM | > 62.5 µM |  | 4.38 | > 62.5 µM | > 62.5 µM |  | ≤ 1.25 µg/mL | > 10 µg/mL |  |
| O=C(CCCN1CC=C(c2ccc(Cl)cc2)CC1)c1ccc(F)cc1 | 30% | > 62.5 µM | 90% | 7.8 µM (≈ 2.79 µg/mL) | > 62.5 µM |  | 6.25 | 15.6 µM (≈ 5.58 µg/mL) | 31.3 µM (≈ 11.2 µg/mL) |  |  |  |  |
| O=C(CCCN1CCC(O)(c2ccc(Br)cc2)CC1)c1ccc(Cl)cc1 | 36% | 31.3 µM (≈ 13.7 µg/mL) | 83% | 7.8 µM (≈ 3.41 µg/mL) | > 62.5 µM | 16 | 5.96 | 62.5 µM (≈ 27.3 µg/mL) | > 62.5 µM | 4 | ≤ 1.25 µg/mL | 10 µg/mL | Activity [14]: Active; Activity [15]: Active; Activity (Mycobacterium avium [16]): Active; Activity [17]: Active; Activity [18]: Active; Activity [19]: Active; Activity (Mycobacterium avium [20]): Active; Activity (Mycobacterium avium [21]): Active; Activity [22]: Active; Activity [23]: Active |
| O=C(CCCN1CCC(O)(c2ccc(F)cc2)CC1)c1ccc(Cl)cc1 |  | > 62.5 µM |  | > 62.5 µM | > 62.5 µM | 16 | 5.59 | > 62.5 µM | > 62.5 µM | 4 | ≤ 1.25 µg/mL | 10 µg/mL | Activity [14]: Active; Activity [15]: Active; Activity (Mycobacterium avium [16]): Active; Activity [17]: Active; Activity [18]: Active; Activity [19]: Active; Activity (Mycobacterium avium [20]): Active; Activity (Mycobacterium avium [21]): Active; Activity [22]: Active; Activity [23]: Active; Activity [24]: Active |
| O=C(CCCN1CCC(O)(c2ccc(Br)cc2)CC1)c1ccc(Br)cc1 |  | 31.3 µM (≈ 15.1 µg/mL) |  | 7.8 µM (≈ 3.75 µg/mL) | > 62.5 µM |  | < 3.70 | > 62.5 µM | > 62.5 µM |  | ≤ 1.25 µg/mL | > 10 µg/mL |  |
| O=C(CCCN1CCC(O)(c2ccc(Br)cc2)CC1)c1ccccc1 |  | > 62.5 µM |  | 62.5 µM (≈ 25.1 µg/mL) | > 62.5 µM |  | 5.66 | > 62.5 µM | > 62.5 µM |  | ≤ 1.25 µg/mL | 10 µg/mL |  |
